Source: ChEMBL document CHEMBL4052590, “Anti-Osteoporotic Activity of Harpagoside by Upregulation of the BMP2 and Wnt Signaling Pathways in Osteoblasts and Suppression of Differentiation in Osteoclasts” (J Nat Prod, 2017)
The source made the active and inactive calls. No cut-off for these calls is given here.

What was measured:
MC3T3-E1 [1] = assay: Antiosteoporotic activity in mouse MC3T3-E1 cells assessed as formation of mineralized nodule after 14 days in presence of ascorbic acid and beta-glycerophosphate by Alizarin red S staining-based microscopic method; type: functional, cell-based
How it was run: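 MC3T3-E1 cells (2 × 10^4 cells/mL) in 400 μM ascorbic acid and 5 mM β-glycerophosphate, with or without compound, for 14 days. Fixed in 70% ethanol 30 min, stained 5 min with 2% Alizarin red S (pH 4.0), viewed by microscopy. Stain extracted with 10% cetylpyridinium chloride, A570 read.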

MC3T3-E1 [2] = assay: Downregulation of DKK1 protein expression in mouse MC3T3-E1 cells up to 4 uM after 48 hrs in presence of ascorbic acid and beta-glycerophosphate by Western blot analysis; type: functional, cell-based
How it was run: (§1)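 MC3T3-E1 cells given 400 μM ascorbic acid plus 5 mM β-glycerophosphate, exposed to test compound or not for 48 h. Lysed in boiling SDS sample buffer, protein measured by BCA. 40−50 μg of lysate run on 8% or 10% SDS-PAGE and transferred to PVDF. Blocked in 5% milk, probed with primary antibodies for 3 h at room temperature or overnight at 4 °C, detected by ECL.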

MC3T3-E1 [3] = assay: Increase in ALP mRNA expression in 2 days differentiated mouse MC3T3-E1 cells up to 4 uM after 48 hrs in presence of ascorbic acid and beta-glycerophosphate by real-time PCR analysis; type: functional, cell-based
How it was run: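 MC3T3-E1 cells stimulated with 400 μM ascorbic acid and 5 mM β-glycerophosphate, with or without compound, 48 h. TRIzol RNA, real-time RT-PCR: 40 cycles of 95 °C 20 s, 56 °C 20 s, 72 °C 30 s. Ct of each transcript […] β-actin Ct, expressed relative to control samples.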

MC3T3-E1 [4] = assay: Upregulation of OPN protein expression in 2 days differentiated mouse MC3T3-E1 cells up to 4 uM after 48 hrs in presence of ascorbic acid and beta-glycerophosphate by Western blot analysis; type: functional, cell-based
Mus musculus [5] = assay: Effect on calcium level in serum of OVX-induced bone loss ICR mouse model at 2 mg/kg, po for 12 weeks by ELISA (reference value: 9.3 +/- 0.3 mg/dl); type: functional
Osteoclast [6] = assay: Inhibition of RANKL/M-CSF-induced osteoclast differentiation in mouse bone marrow-derived osteoclasts assessed as downregulation of TRAP protein expression up to 4 uM after 48 hrs by Western blot analysis; type: functional, cell-based
How it was run: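 Mouse bone marrow cells were taken from 4-week-old mice and primed 24 h in 30 ng/mL M-CSF. They were then given 100 ng/mL RANKL plus 30 ng/mL M-CSF, with or without compound, for 48 h. Lysates were made in boiling SDS buffer and quantified by BCA. 40–50 μg was run on SDS-PAGE and immunoblotted on PVDF with β-actin reference and ECL read-out.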

Osteoclast [7] = assay: Inhibition of RANKL/M-CSF-induced osteoclast differentiation in mouse bone marrow-derived osteoclasts assessed as reduction in formation of TRAP-positive cells after 5 days; type: functional, cell-based
How it was run: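 Bone marrow cells from 4-week-old mice were primed 24 h with 30 ng/mL M-CSF, then cultured with 100 ng/mL RANKL plus 30 ng/mL M-CSF. Compound was present or absent and medium was renewed every 2 days. On day 5 cells were fixed in 4% paraformaldehyde and TRAP-stained 1 h at 37 °C. Multinucleated TRAP-positive cells with ≥3 nuclei were counted as osteoclasts.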

Mus musculus [8] = assay: Anti-osteoporotic activity in ovariectomized ICR mouse assessed as increase in ratio of bone volume to tissue volume of femur at 2 to 10 mg/kg, po after 12 weeks by microcomputed tomography; type: functional, organism-based
Mus musculus [9] = assay: Effect on calcium level in serum of OVX-induced bone loss ICR mouse model at 10 mg/kg, po for 12 weeks by ELISA (reference value: 9.3 +/- 0.3 mg/dl); type: functional
Mus musculus [10] = assay: Effect on C-terminal telopeptide level in serum of OVX-induced bone loss ICR mouse model at 5 mg/kg, po for 12 weeks by ELISA (reference value: 95.7 +/- 3.8 ng/ml); type: functional
Mus musculus [11] = assay: Effect on C-terminal telopeptide level in serum of OVX-induced bone loss ICR mouse model at 10 mg/kg, po for 12 weeks by ELISA (reference value: 95.7 +/- 3.8 ng/ml); type: functional
MC3T3-E1 [12] = assay: Antiosteoporotic activity in mouse MC3T3-E1 cells assessed as increase in alkaline phosphatase activity after 4 days using pNPP as substrate in presence of ascorbic acid and beta-glycerophosphate by colorimetric assay; type: functional, cell-based
How it was run: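 MC3T3-E1 cells (2 × 10^4 cells/mL) in osteogenic medium (400 μM ascorbic acid, 5 mM β-glycerophosphate) with or without compound for 4 days. Fixed in 70% ethanol, lysed in Tris/0.1% Triton X-100 pH 7.5. ALP read as p-NPP to p-nitrophenol at 405 nm; protein by Bradford.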

Mus musculus [13] = species: Mus musculus; assay: Activation of Wnt signaling pathway in mouse MC3T3-E1 cells assessed as increase in Runx2 mRNA expression after 48 hrs in presence of ascorbic acid and beta-glycerophosphate by real-time PCR analysis; type: cell-based
MC3T3-E1 [14] = assay: Decrease in RANKL mRNA expression in mouse MC3T3-E1 cells at up to 4 uM after 48 hrs in presence of ascorbic acid and beta-glycerophosphate by real-time PCR analysis; type: functional, cell-based
MC3T3-E1 [15] = assay: Upregulation of ALP protein expression in 2 days differentiated mouse MC3T3-E1 cells up to 4 uM after 48 hrs in presence of ascorbic acid and beta-glycerophosphate by Western blot analysis; type: functional, cell-based
MC3T3-E1 [16] = assay: Induction of OCN mRNA expression in mouse MC3T3-E1 cells up to 4 uM after 48 hrs in presence of ascorbic acid and beta-glycerophosphate by real-time PCR analysis
Mus musculus [17] = assay: Effect on alkaline phosphatase activity in serum of OVX-induced bone loss ICR mouse model at 10 mg/kg, po for 12 weeks using p-NPP as substrate (reference value: 84.9 +/- 4.2 U/L); type: functional
MC3T3-E1 [18] = assay: Downregulation of RANKL protein expression in mouse MC3T3-E1 cells up to 4 uM after 48 hrs in presence of ascorbic acid and beta-glycerophosphate by Western blot analysis; type: functional, cell-based; how it was run: as §1
Mus musculus [19] = assay: Anti-osteoporotic activity in ovariectomized ICR mouse assessed as increase in trabecular number in femur at 2 to 10 mg/kg, po after 12 weeks by microcomputed tomography; type: functional, organism-based
Mus musculus [20] = assay: Effect on alkaline phosphatase activity in serum of OVX-induced bone loss ICR mouse model at 2 mg/kg, po for 12 weeks using p-NPP as substrate (reference value: 84.9 +/- 4.2 U/L); type: functional
Mus musculus [21] = assay: Effect on […] level in serum of OVX-induced bone loss ICR mouse model at 5 mg/kg, po for 12 weeks by ELISA (reference value: 8.2 +/- 0.4 mg/dl); type: functional

SMILES: C[C@]1(OC(=O)/C=C/c2ccccc2)C[C@@H](O)[C@]2(O)C=CO[C@@H](O[C@@H]3O[C@H](CO)[C@@H](O)[C@H](O)[C@H]3O)[C@@H]21 [HARPAGOSIDE]
- Activity (MC3T3-E1 [1]): Dose-dependent effect
- Activity (MC3T3-E1 [2]): Active
- Activity (MC3T3-E1 [3]): Dose-dependent effect
- Activity (MC3T3-E1 [4]): Dose-dependent effect
- Activity (Mus musculus [5]): 9.3 mg/dL
- inhibition (Osteoclast [6]): Active
- inhibition (Osteoclast [7]): Active
- Activity (Mus musculus [8]): Active
- Activity (Mus musculus [9]): 10.3 mg/dL
- Activity (Mus musculus [10]): 85.9 ng/mL
- Activity (Mus musculus [11]): 80.7 ng/mL
- Activity (MC3T3-E1 [12]): Dose-dependent effect
- Activity (Mus musculus [13]): Dose-dependent effect
- Activity (MC3T3-E1 [14]): Active
- Activity (MC3T3-E1 [15]): Dose-dependent effect
- Activity (MC3T3-E1 [16]): Active
- Activity (Mus musculus [17]): 78.8 U/L
- Activity (MC3T3-E1 [18]): Active
- Activity (Mus musculus [19]): Active
- Activity (Mus musculus [20]): 78.5 U/L
- Activity (Mus musculus [21]): 8 mg/dL
